Compounds with a hit are over-represented: about 3.7% of the library has one in this group of screens.
Calpain2 inh – blocks pig calpain II enzyme activity; purified calpain II, fluorogenic peptide substrate, 30 min; 220,000 tested, 0.37% active; inhibition, % at 16 µM; AID 1236;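 active = inhibition above about 50%, limit read from the data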
Arbovirus inh – blocks arbovirus infection; inhibition, % at 10 µM; 200,000 tested, 0.37% active; arbovirus infection cell-based antiviral screen; AID 1251; in the data active = inhibition above about 30%
ROMK primary – modulates human ROMK potassium channel activity; Tet-inducible ROMK, thallium flux fluorescence; actives lie on both sides; B-score at 10 µM; 130,000 tested, 2% active; AID 1918;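 active = signal ratio slope over the read window, or its plate-corrected B-score, at least 3 SD from the plate mean, either direction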;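 also: B-score of the F/F0 ratio slope over 7 to 12 s after thallium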
KCC2 mod – modulators of human KCC2 chloride dependent transport; KCC2 cells, thallium flux FluoZin-2 fluorescence; AID 1456; 190,000 tested, 2.2% active; B-score of Tl+ flux slope (higher = more flux/activation; lower = inhibition) at 10 µM; Q9H2X9;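 active = thallium flux slope and its plate-corrected score both differing from the plate sample mean at a set confidence after two filtering rounds, in either direction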;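 also: slope of fluorescence scaled to starting intensity during 10 to 20 s after thallium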
Mdm2 ligase inh – blocks human Mdm2 ubiquitin ligase activity; 210,000 tested, 0.11% active; AID 1230; Q00987; signal enhancement, % at 5 µM; cell-based MDM2 ubiquitination luciferase reporter, 2 h; 0 = plate control, 100 = twice control, blank-subtracted;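 active = signal enhancement of 30% or more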;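 also: luminescence tracks abundance of the self-degrading MDM2-luciferase fusion protein; higher signal means inhibition of MDM2 E3 ligase activity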
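Material: Stable MDM2–luciferase fusion reporter cells | Amount: 2000 cells seeded into each well | Dosing: One concentration, 5 µM, with 0.2% DMSO | Incubation: 4 h cell settling then 2 h compound exposure, 37 °C | Measured by: Luciferase luminescence | Read-out basis: % enhancement relative to plate controls after blank subtraction | Benchmarks: Control and blank well means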
PKD1 inh – blocks activity of human protein kinase D1; Q15139; PKD1 kinase fluorescence polarization assay; inhibition, % (concentration not given with the values); 200,000 tested, 0.056% active; in the data active = inhibition above about 50%
Target sequence (Q15139 whole entry, looked up): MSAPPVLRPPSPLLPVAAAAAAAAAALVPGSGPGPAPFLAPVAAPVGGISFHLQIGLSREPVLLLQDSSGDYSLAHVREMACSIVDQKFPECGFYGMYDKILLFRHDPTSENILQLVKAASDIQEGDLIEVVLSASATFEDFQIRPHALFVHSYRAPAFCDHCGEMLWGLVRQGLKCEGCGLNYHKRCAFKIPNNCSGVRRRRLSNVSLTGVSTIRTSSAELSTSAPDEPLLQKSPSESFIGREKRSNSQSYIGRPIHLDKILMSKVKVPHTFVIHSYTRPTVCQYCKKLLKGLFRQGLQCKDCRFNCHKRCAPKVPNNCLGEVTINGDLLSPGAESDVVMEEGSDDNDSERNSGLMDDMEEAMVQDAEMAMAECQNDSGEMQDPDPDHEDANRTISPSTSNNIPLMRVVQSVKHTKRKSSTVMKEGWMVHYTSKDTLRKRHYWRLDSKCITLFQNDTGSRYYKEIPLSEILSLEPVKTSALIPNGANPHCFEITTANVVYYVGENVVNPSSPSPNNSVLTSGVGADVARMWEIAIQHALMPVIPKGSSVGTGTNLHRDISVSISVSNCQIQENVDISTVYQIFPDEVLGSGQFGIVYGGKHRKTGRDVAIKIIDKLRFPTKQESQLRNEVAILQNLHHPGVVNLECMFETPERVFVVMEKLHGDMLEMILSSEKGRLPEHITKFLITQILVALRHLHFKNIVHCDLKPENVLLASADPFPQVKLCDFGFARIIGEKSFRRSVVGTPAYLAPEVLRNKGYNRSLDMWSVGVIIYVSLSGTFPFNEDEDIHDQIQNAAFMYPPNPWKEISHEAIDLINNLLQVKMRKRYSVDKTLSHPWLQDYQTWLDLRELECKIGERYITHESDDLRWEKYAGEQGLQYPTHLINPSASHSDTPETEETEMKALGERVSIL
Active calls of the source: *; i = inactive; nt = not tested or not shown.

SMILES	Calpain2 inh	Arbovirus inh	ROMK primary	KCC2 mod	Mdm2 ligase inh	PKD1 inh
Cc1cc2c(C)ccc(C)c2nc1SCC(=O)c1cccs1	51.0*	12.4	nt	nt	1.1	7.7
Cc1cccc(C)c1NC(=S)NCCSc1ccc(Cl)cc1	36.4	-30.6	-0.119	-0.59	-42.5	-7.1
COc1cccc(-c2nc(=S)c3c(n2Cc2ccco2)CCCC3)c1	10.9	7.3	nt	13.4*	-6.3	6.1
CN(C)C(=O)CSc1cccc2cccnc12	-300.1	-20.3	nt	8.14*	-3.1	1.7
COc1cc(NC(=O)CCC(=O)OCCCC(F)(F)C(F)(F)F)nc(OC)n1	8.9	-1.8	0.44	0.455	-4.0	6.5
O=C(CS(=O)c1ccc(C(F)(F)F)cc1[N+](=O)[O-])Oc1ccccc1 (stereo unspecified)	9.8	2.0	nt	-0.00393	-0.6	-2.6
Cc1nnc2c3ccccc3c(-c3cccc4ccccc34)nn12	-13.9	-20.4	-0.42	nt	24.7	-5.9
CCC(C)Sc1nc2c(c(=O)[nH]1)C(c1cccs1)C1=C(CCCC1=O)N2 (stereo unspecified)	-89.5	32.9*	-0.979	-2.98	-15.6	-4.2
CCOC(=O)C1(Cc2cccc(Cl)c2)CCCN(C(=O)c2cccc(C)n2)C1 (stereo unspecified)	-31.9	16.5	nt	0.0107	-6.4	-14.2
CC(SCc1cn2cc(Cl)ccc2n1)C(=O)O (stereo unspecified)	-15.4	1.5	nt	1.18	-3.6	-4.2
Cc1ccc(C(=O)NC(=S)Nc2ccc3c(c2)OCCO3)c(C)c1	29.6	6.2	nt	13.1*	-7.0	-0.7
O=[N+]([O-])c1cc(C(F)(F)F)ccc1NCCc1c[nH]c2ccccc12	50.1*	-33.2	nt	-0.0546	-13.8	-3.0
CCc1cc(C(=O)O)c(NC(=O)c2cc(OC)c(OC)c(OC)c2)s1	18.7	76.2*	1.47	-1.34	-0.1	2.1
Cc1ccc(-c2cc(=O)c3cc(C)ccc3[nH]2)cc1	-10.8	-19.8	1.6	1.14	nt	4.4
Cc1ccc(-c2cc(-c3n[nH]c(=S)o3)c3ccccc3n2)cc1	-47.3	4.4	-0.0521	16.9*	-19.2	-12.1
CCCCCCCCc1nnc(N)s1	-8.7	nt	nt	-1.49	-9.3	nt
CN(C)CCNC(=O)c1cc(Br)ccc1Cl	2.5	8.2	nt	0.391	0.7	-0.5
CC(OC(=O)c1snc(C(=O)NC2CCCCC2)c1N)C(=O)NC(C)(C)C (stereo unspecified)	-178.1	3.0	-2.11	-0.13	-0.7	-0.4
CC(=O)Nc1sc(N/N=C\c2ccco2)nc1-c1cccs1	-24.7	-18.6	0.203	-0.00197	-6.3	6.1
CC1=C(C(=O)NC(C)CCc2ccccc2)C2(CCC(C)CC2)OC1=O (stereo unspecified)	-19.9	8.5	nt	-2.48	36.2*	-2.8
Cc1oc(-c2ccccc2Cl)nc1CSCC(=O)NC1CCCC1	-17.9	12.3	-0.953	-0.698	-10.3	1.4
COc1ccc(Cc2n[nH]c(=S)n2N)cc1OC	-3.8	-11.7	-0.706	0.17	-8.8	8.4
C=CCn1c(N)c(C(=O)NCc2cccnc2)sc1=S	18.1	77.2*	-0.057	-0.0487	-10.1	3.3
CSc1nnc(CSc2cc(C)nc(N(C)C)n2)o1	1.9	1.3	nt	-0.0199	-5.7	-0.8
CCNC(=S)N/N=C1\CCCCc2ccccc21	6.9	0.5	nt	6.59*	1.7	-13.8
SMILES	Calpain2 inh	Arbovirus inh	ROMK primary	KCC2 mod	Mdm2 ligase inh	PKD1 inh
CCOC(=O)c1cnc(SC2CCc3ccccc3C2=O)nc1N (stereo unspecified)	59.3*	-13.9	nt	-2.6	-5.0	17.5
CCn1c(SCc2ccc(F)cc2)nnc1C1CCN(S(=O)(=O)c2ccc(OC)cc2)CC1	59.2*	-1.0	nt	nt	3.9	-2.2
CC(NCC(O)COCCC12CC3CC(CC(C3)C1)C2)c1ccccc1 (stereo unspecified)	6.8	-28.6	-1.93	1.01	-11.7	-1.1
COc1cccc(CNc2ccc([N+](=O)[O-])c(NCC(=O)O)n2)c1	88.8*	0.5	0.245	-0.468	-22.0	0.5
CCCCNS(=O)(=O)c1ccc2nc(SCC(=O)Nc3ccccc3Cl)[nH]c2c1	56.4*	8.3	nt	-0.402	-4.7	-0.3
CCOc1ccc(C2C=C(c3ccccc3)Nc3ncnn32)cc1 (stereo unspecified)	i	-9.5	-2.66*	nt	-5.6	-7.3
CC1(C)CC2CC(C)(CN2C(=S)NC(=O)c2ccccc2Cl)C1 (stereo unspecified)	1.1	-17.4	nt	54.5*	-10.3	3.5
COc1ccc(Br)c(C(=O)Nc2ccc(F)cc2)c1	16.2	nt	nt	nt	-26.5	nt
CCN(CC)c1ccc(CNc2nc3ccccc3n2CC)cc1	5.3	nt	0.292	-0.913	-7.0	nt
COC(=O)c1ccc(COc2ccc(/C=N/Nc3cccc(C(=O)O)c3)cc2)cc1	-2.7	nt	0.0436	-0.00796	-10.3	nt
COc1ccc(O)c(-c2cc(-c3cccc(Br)c3)n[nH]2)c1	-20.1	-37.0	0.585	-0.471	9.6	-3.8
CN1c2ccccc2C(C)(C)C12C=Nc1c(ccc3ccccc13)O2 (stereo unspecified)	10.6	-12.4	nt	-0.194	-22.4	9.3
COc1cnc(SCc2c(Cl)cccc2Cl)nc1Cl	50.8*	5.0	nt	nt	-18.7	-3.5
CCC(C)NC(=O)CNC(=S)N(Cc1ccccc1F)C1CCCCC1 (stereo unspecified)	19.3	4.7	-1.3	-0.368	8.8	-1.4
CC12CCC(C(=O)N(CSC(=S)N/N=C\c3ccccc3O)C1=O)C2(C)C (stereo unspecified)	-21.5	-8.3	-0.191	12.7*	-11.9	7.0
CC1CC(C)CN(C(=O)Cn2c(=O)n(CCCCC(=O)NCc3ccco3)c(=O)c3ccccc32)C1 (stereo unspecified)	46.9	-5.6	nt	nt	-6.5	-4.7
COc1c(Cl)cc(C(=O)Nc2ccccc2C(=O)O)cc1Cl	25.0	61.8*	nt	nt	-9.5	-1.9
COc1ccc(C2C=C(c3ccc(C)cc3)Nc3ncnn32)cc1 (stereo unspecified)	i	86.3*	-2.53	nt	-8.1	4.8
COc1ccc(-n2ncc(S(=O)(=O)c3ccccc3)c2-c2ccc(Cl)cc2)cc1	52.4*	-28.1	nt	nt	-7.7	-1.6
O=C(Cc1cccs1)N1CCN(S(=O)(=O)c2ccc(Br)cc2)CC1	13.5	-0.7	-1.05	-1.72	-1.9	-7.0
C/C(=N\NC(=O)c1ccccc1C)c1ccc(NC(=O)c2cccs2)cc1	13.3	81.6*	1.98	-0.139	-20.1	2.2
O=c1c2cccnc2[nH]c(=S)n1Cc1ccccc1	17.5	4.8	nt	5.49*	-16.7	4.5

Source: PubChem BioAssay
